Sampled rows, rich in hits. Any-hit rate of the full collection: about 1.1%.
PREPL inh: inhibits the human prolyl oligopeptidase-like enzyme; Q4J6C6; recombinant PREPL, fluorescence polarization activity-based probe; inhibition, % at 5.96 µM; 320,000 compounds, 0.68% hits; AID 2751
LYPLA1 inh: counter-screen for PME1 inhibitors: inhibitors of human LYPLA1 | O75608 | recombinant LYPLA1, FP-Rh probe fluorescence polarization | inhibition, % at 5.9 µM | 320,000 compounds, 0.16% hits | AID 2174;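 active means inhibition above the mean of all tested compounds plus 3 SD, set per campaign, cut at about 14% in these data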;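 further: inhibitors block serine hydrolase probe labeling of LYPLA1 so polarization falls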
proCasp7 act: counter-screen for procaspase-3 activators: activators of human procaspase-7; activation, % at 8.5 µM; 330,000 compounds, 0.093% hits; recombinant procaspase-7, Ac-DEVD-pNA absorbance 405 nm; D23A/D198A/D206A triple mutant, cannot self-cleave; scale: DMSO 0, 5 µM enzyme 100; P55210;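 active means percent activation above the screen-wide mean plus 3 SD, cut at about 25% in these data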
Target sequence (P55210 whole entry D23A/D198A/D206A): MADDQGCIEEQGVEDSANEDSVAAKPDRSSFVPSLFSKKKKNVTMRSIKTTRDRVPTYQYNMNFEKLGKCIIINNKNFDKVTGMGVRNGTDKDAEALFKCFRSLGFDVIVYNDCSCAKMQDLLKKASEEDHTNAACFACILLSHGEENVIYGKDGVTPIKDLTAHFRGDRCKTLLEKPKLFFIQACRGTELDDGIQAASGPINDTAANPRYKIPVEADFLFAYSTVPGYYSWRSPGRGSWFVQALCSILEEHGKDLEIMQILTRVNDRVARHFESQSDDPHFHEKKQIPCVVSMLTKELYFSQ
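signal = Epi-absorbance of released pNA at 405 nm, two timepoints | assay system = Uncleavable procaspase-7 mutant enzyme | reagent = Ac-DEVD-pNA substrate, 400 µM as added | times = 1 h enzyme–compound preincubation and 2 h substrate reaction, both 25 °C | benchmarks = low DMSO alone, high DMSO plus 5 µM PC-7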
LYPLA2 counter: counter-screen for PME1 inhibitors: inhibitors of human LYPLA2. O95372. recombinant LYPLA2, FP-Rh probe fluorescence polarization. inhibition, % at 5.9 µM. 320,000 compounds, 0.38% hits. AID 2177;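 active means inhibition above the screen-wide mean plus 3 SD, limit set per campaign, cut at about 26% in these data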
Target sequence (O95372 whole entry, looked up): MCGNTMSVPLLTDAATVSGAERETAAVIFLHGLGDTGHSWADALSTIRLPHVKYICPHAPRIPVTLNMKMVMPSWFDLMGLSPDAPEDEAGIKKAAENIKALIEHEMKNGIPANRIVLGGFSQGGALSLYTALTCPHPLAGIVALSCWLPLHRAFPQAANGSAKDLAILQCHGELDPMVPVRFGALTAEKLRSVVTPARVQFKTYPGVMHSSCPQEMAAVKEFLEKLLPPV
procasp3 activ: activates human procaspase-3 | recombinant procaspase-3 D3A, Ac-DEVD-pNA absorbance 405 nm | AID 463141 | P42574 | activation, % at 8.5 µM | 330,000 compounds, 0.11% hits;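 active means activation above the mean of all tested compounds plus 3 SD, cut at about 21% in these data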
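assay system = Procaspase-3 D3A mutant | signal = absorbance at 405 nm, 0 and 120 min | times = 1 h preincubation plus 2 h reaction at 25 °C | repeats = single replicate | read-out = % activation between DMSO and enzyme-spiked controls | medium = Zinc-free HEPES saline buffer with Triton X-100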
PREPL inh cf: confirmation of human PREPL enzyme inhibitors. shares compounds with PREPL inh. recombinant PREPL, fluorescence polarization activity probe. inhibition, % at 5.96 µM. 2,000 compounds, 67% hits. AID 2803
A number is an active result; i = inactive; nt = no result shown. Unless noted, no stated cut-off is given here; in the data, active means inhibition above about 43%; inactive means the rest.

SMILES	PREPL inh	LYPLA1 inh	proCasp7 act	LYPLA2 counter	procasp3 activ	PREPL inh cf
O=C(Nc1ccc(NC(=O)N2CCN(c3ccccc3O)CC2)cc1)N1CCN(c2ccccc2O)CC1	55.9	i	i	i	i	51.7
Cc1[nH]n(C)c(=O)c1[N+](=O)[O-]	i	i	i	i	i	nt
OCCN1CCN(c2ncnc3c2sc2nc(N4CCOCC4)c4c(c23)CCC4)CC1	i	i	i	i	i	nt
CCCCN(C)CCCNC(=O)CN1N=C(c2ccc(Cl)cc2)CCC1=O	i	i	i	i	i	nt
Cn1c(NC(=O)C[n+]2cc(-c3ccc(Cl)c(Cl)c3)n3c2CCC3)cc(=O)n(C)c1=O	60	i	i	i	i	51
CCN1C(=O)[C@H]2[C@@H](c3ccc(-c4ccc(C(C)=O)cc4)cc3)N3CCCC[C@@]3(C(=O)OC)[C@H]2C1=O	i	i	i	i	i	nt
O=C(COC(=O)C1CCN(C(=O)c2ccc(Cl)cc2)CC1)Nc1ccccc1F	i	i	i	i	i	nt
Cc1ccc(Nc2nc(N/N=C/c3c[nH]c4ccccc34)nc(N3CCOCC3)n2)cc1	44	i	i	i	i	60
CSc1ccc2c(c1)N(CCC1CCCCN1C)c1ccccc1S2 (stereo not drawn)	48	i	i	i	i	51
CCOC(=O)N/N=C/c1cn(CCCOc2ccc(C)cc2)c2ccccc12	i	i	i	i	i	nt
CCc1c(C)nc2cc(-c3cccc(Br)c3)[nH]n2c1=O	i	i	i	i	i	nt
COc1ccc(C)cc1Nc1n[n+](-c2ccccc2)c(-c2ccc(OC)c(OC)c2OC)s1	53.4	i	i	i	i	60.2
CCc1ccc(Nc2n[n+](-c3ccccc3)c(-c3ccc(N(CC)CC)cc3)s2)cc1	64	i	i	i	i	68
COc1ccccc1C(=O)Nc1nc(C)cc(C)n1	i	i	i	i	i	nt
COCCn1c(SCC(=O)c2c(N)n(C3CC3)c(=O)[nH]c2=O)nnc1-c1ccc(Cl)cc1	i	i	i	i	i	nt
COC(=O)[C@H](Cc1ccccc1)NC(=O)Cn1ccc(NC(=O)OCc2ccccc2)nc1=O	i	i	i	i	i	nt
COc1ccc2[nH]c(C)c(C(=O)CN3CCN(C/C=C/c4ccccc4)CC3)c2c1	44.2	i	i	i	i	i
O=C1CC(N2CCC(c3nc4ccccc4o3)CC2)C(=O)N1c1ccc(F)cc1 (stereo not drawn)	i	i	i	i	i	nt
Cc1cc(C)n(CCN(C)C(=O)C2CCC(=O)N(CCc3cccc(F)c3)C2)n1 (stereo not drawn)	i	i	i	i	i	nt
Cc1ccc(C)c(C(=O)CCC(=O)Nc2ccc(F)cc2)c1	i	i	i	i	i	nt
COc1ccc2nc3cc(Cl)ccc3c(Nc3cc(CN4CCCC4)c(O)c(CN4CCCC4)c3)c2n1	64	i	i	i	i	54
COc1ccc(N2CCN(c3nc4c(c(=O)n(C)c(=O)n4C)n3Cc3ccccc3)CC2)cc1	50	i	i	i	i	57
Cc1ccc(OCCn2cc(/C=N/NC(=O)c3ccncc3)c3ccccc32)cc1	52.3	i	i	38.3	i	64.7
O=C(C1=C[C@@H](c2ccc(Br)cc2)C[C@@H](OCc2ccc(CO)cc2)O1)N1CCOCC1	44	i	i	i	i	51
CCC(C)[C@H](NC(=O)N1CC(=O)Nc2ccccc21)C(=O)Nc1nccs1 (stereo partly drawn)	i	i	i	i	i	nt
SMILES	PREPL inh	LYPLA1 inh	proCasp7 act	LYPLA2 counter	procasp3 activ	PREPL inh cf
Cc1ccc(N(CC(=O)NCC2CCCO2)C(=O)CCC(=O)Nc2nccs2)cc1 (stereo not drawn)	43	i	i	i	i	i
CCNC(=O)/C(C#N)=C/c1c(N2CCN(c3ccc(OC)cc3)CC2)nc2c(C)cccn2c1=O	55	i	i	i	i	49
COc1ccc(-n2nc(C(=O)NCC(=O)N3CCOCC3)c3ccccc3c2=O)cc1OC	i	i	i	i	i	nt
COc1cccc2cc(C(=O)C3=C(O)C(=O)N(CCN4CCOCC4)C3c3ccc(C(C)(C)C)cc3)oc12 (stereo not drawn)	53	i	i	i	i	56
O=C(O)/C=C\C(=O)Nc1ccc(N2CCN(c3cccc(Cl)c3)CC2)cc1	i	i	i	i	i	nt
COc1cc(C(=O)NCC2CCCO2)ccc1OCc1ccc(Cl)cc1Cl (stereo not drawn)	43.9	i	i	i	i	i
Cc1ccc(NC(=O)COC(=O)c2c(C)nn(-c3ccccc3)c2C)cc1	i	i	i	i	i	nt

Assay outcomes deposited in PubChem by The Scripps Research Institute Molecular Screening Center.
